Test results from ChEMBL document CHEMBL1154691, “Synthesis and evaluation of a new generation of orally efficacious benzimidazole-based poly(ADP-ribose) polymerase-1 (PARP-1) inhibitors as anticancer agents” (J Med Chem, 2009).
Blank lines part the entries; values can stand above or below the compound they belong to.

Key:
[1] = target: T1, Poly [ADP-ribose] polymerase 1 (Homo sapiens, UniProt P09874); experiment: Inhibition of PARP1 by scintillation counting
[2] = target: T1, Poly [ADP-ribose] polymerase 1; experiment: Inhibition of PARP1 in human C41 cells after 30 mins by cell-based assay
[3] = Clearance in CD1 mouse at 3.0 mg/kg, iv; format: ADME, organism-based; parameters: dose 3 mg/kg, route intravenous; conditions: in vivo
Procedure, shortened: (§1)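 Male CD-1 mice (26-30 g) were dosed iv via the tail vein or po by gavage. Blood was taken by cardiac puncture after CO₂ asphyxiation at set times. Plasma proteins were precipitated with acidified methanol. Samples were quantified by LC-ESI-MS against external standards from spiked control plasma.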

[4] = Volume of distribution in CD1 mouse at 3.0 mg/kg, iv; format: ADME, organism-based; parameters: dose 3 mg/kg, route intravenous; conditions: in vivo; procedure, shortened: as §1
[5] = Half life in CD1 mouse at 3.0 mg/kg, iv; format: ADME, organism-based; parameters: dose 3 mg/kg, route intravenous; conditions: in vivo; procedure, shortened: as §1
[6] = AUC in CD1 mouse at 3.0 mg/kg, iv; format: ADME, organism-based; parameters: dose 3 mg/kg, route intravenous; conditions: plasma; procedure, shortened: as §1
[7] = Oral bioavailability in CD1 mouse at 10 mg/kg; format: ADME, organism-based; conditions: in vivo; procedure, shortened: as §1
[8] = Cmax in CD1 mouse at 10 mg/kg, po; format: ADME, organism-based; parameters: dose 10 mg/kg, route oral; conditions: in vivo; procedure, shortened: as §1
[9] = AUC in CD1 mouse at 10 mg/kg, po; format: ADME, organism-based; parameters: dose 10 mg/kg, route oral; conditions: plasma; procedure, shortened: as §1
B16-F10 [10] = experiment: Antitumor activity against mouse B16F10 cells implanted in C57BL/6 mouse at 60 mg/kg, po BID for 5 days measured on day 12 in presence of DNA alkylating agent temozolomide; format: functional; conditions: read-out: TGI
Procedure, shortened: (§2)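 B16F10 syngeneic model: cells in Matrigel (1:1) were injected sc into the flank at 6 × 10⁴ cells per mouse. Recipients were female C57BL/6 mice, 6-8 weeks old, 18-20 g. Temozolomide was given po q.d. at 50 mg/kg/day for 5 consecutive days. Over the same period the PARP inhibitor was given po b.i.d. Read-out was relative tumor growth inhibition on the stated day.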

B16-F10 [11] = experiment: Antitumor activity against mouse B16F10 cells implanted in C57BL/6 mouse at 60 mg/kg, po BID for 5 days measured on day 19 in presence of DNA alkylating agent temozolomide; format: functional; conditions: read-out: TGI; procedure, shortened: as §2
B16-F10 [12] = experiment: Antitumor activity against mouse B16F10 cells implanted in C57BL/6 mouse at 30 mg/kg, po BID for 5 days measured on day 12 in presence of DNA alkylating agent temozolomide; format: functional; conditions: read-out: TGI; procedure, shortened: as §2
B16-F10 [13] = experiment: Antitumor activity against mouse B16F10 cells implanted in C57BL/6 mouse at 30 mg/kg, po BID for 5 days measured on day 19 in presence of DNA alkylating agent temozolomide; format: functional; conditions: read-out: TGI; procedure, shortened: as §2
B16-F10 [14] = experiment: Antitumor activity against mouse B16F10 cells implanted in C57BL/6 mouse at 10 mg/kg, po BID for 5 days measured on day 12 in presence of DNA alkylating agent temozolomide; format: functional; conditions: read-out: TGI; procedure, shortened: as §2
B16-F10 [15] = experiment: Antitumor activity against mouse B16F10 cells implanted in C57BL/6 mouse at 10 mg/kg, po BID for 5 days measured on day 19 in presence of DNA alkylating agent temozolomide; format: functional; conditions: read-out: TGI; procedure, shortened: as §2
B16-F10 [16] = experiment: Antitumor activity against mouse B16F10 cells implanted in C57BL/6 mouse at 30 mg/kg, po BID for 5 days measured on day 16 in presence of DNA alkylating agent temozolomide; format: functional; conditions: B16-F10, read-out: TGI; procedure, shortened: as §2
B16-F10 [17] = experiment: Antitumor activity against mouse B16F10 cells implanted in C57BL/6 mouse at 10 mg/kg, po BID for 5 days measured on day 16 in presence of DNA alkylating agent temozolomide; format: functional; conditions: B16-F10, read-out: TGI; procedure, shortened: as §2
B16-F10 [18] = experiment: Antitumor activity against mouse B16F10 cells implanted in C57BL/6 mouse at 3 mg/kg, po BID for 5 days measured on day 16 in presence of DNA alkylating agent temozolomide; format: functional; conditions: read-out: TGI
B16-F10 [19] = experiment: Antitumor activity against mouse B16F10 cells implanted in C57BL/6 mouse at 3 mg/kg, po BID for 5 days measured on day 19 in presence of DNA alkylating agent temozolomide; format: functional; conditions: read-out: TGI
B16-F10 [20] = experiment: Antitumor activity against mouse B16F10 cells implanted in C57BL/6 mouse at 50 mg/kg, po QD for 5 days measured on day 12; format: functional; conditions: read-out: TGI
B16-F10 [21] = experiment: Antitumor activity against mouse B16F10 cells implanted in C57BL/6 mouse at 50 mg/kg, po QD for 5 days measured on day 16; format: functional; conditions: read-out: TGI

T1 sequence (P09874 whole entry): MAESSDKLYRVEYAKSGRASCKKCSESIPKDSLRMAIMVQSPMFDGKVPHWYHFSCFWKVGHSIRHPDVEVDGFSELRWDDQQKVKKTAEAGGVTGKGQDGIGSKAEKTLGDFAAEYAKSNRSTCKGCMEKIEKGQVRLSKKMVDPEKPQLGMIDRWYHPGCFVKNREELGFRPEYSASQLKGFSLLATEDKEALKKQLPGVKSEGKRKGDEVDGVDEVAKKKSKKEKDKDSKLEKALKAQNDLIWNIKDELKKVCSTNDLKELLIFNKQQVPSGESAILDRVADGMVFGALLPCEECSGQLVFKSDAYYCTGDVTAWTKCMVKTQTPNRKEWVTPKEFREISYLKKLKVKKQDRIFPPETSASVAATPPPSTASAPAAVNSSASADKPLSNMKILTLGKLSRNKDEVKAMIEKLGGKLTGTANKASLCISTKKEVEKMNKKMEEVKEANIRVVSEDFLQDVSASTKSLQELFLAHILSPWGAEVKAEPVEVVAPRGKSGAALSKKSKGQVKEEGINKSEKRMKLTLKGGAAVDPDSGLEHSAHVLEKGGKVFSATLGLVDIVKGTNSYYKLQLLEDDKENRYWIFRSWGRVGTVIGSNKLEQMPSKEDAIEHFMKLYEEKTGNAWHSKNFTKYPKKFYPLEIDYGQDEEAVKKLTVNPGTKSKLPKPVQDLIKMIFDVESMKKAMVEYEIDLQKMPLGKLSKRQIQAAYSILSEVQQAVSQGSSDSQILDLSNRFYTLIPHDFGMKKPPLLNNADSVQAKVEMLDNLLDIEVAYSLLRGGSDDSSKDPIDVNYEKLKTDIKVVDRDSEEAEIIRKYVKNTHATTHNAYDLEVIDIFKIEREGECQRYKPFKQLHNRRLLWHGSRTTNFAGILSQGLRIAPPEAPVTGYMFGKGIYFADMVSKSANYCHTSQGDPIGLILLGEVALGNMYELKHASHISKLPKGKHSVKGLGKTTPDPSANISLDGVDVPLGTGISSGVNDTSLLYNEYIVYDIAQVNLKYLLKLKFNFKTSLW

Compound: NC(=O)c1cccc2[nH]c(-c3ccc(-c4ncc[nH]4)cc3)nc12
- Ki [1]: 2.2 nM
- EC50 [2]: 2.2 nM
- clearance [3]: 533 mL/min/kg
- Vd [4]: 26 L/kg
- half-life [5]: 33.6 min
- AUC [6]: 0.31 µM·h
- bioavailability [7]: 0%

Compound: NC(=O)c1cccc2[nH]c(-c3ccc(-c4cnco4)cc3)nc12
- Ki [1]: 0.76 nM
- EC50 [2]: 0.99 nM
- clearance [3]: 300 mL/min/kg
- Vd [4]: 26 L/kg
- half-life [5]: 58.2 min
- AUC [6]: 0.54 µM·h
- Cmax [8]: 70 nM
- AUC [9]: 0.11 µM·h
- bioavailability [7]: 6%

Compound: NC(=O)c1cccc2[nH]c(-c3ccc(-c4nnn[nH]4)cc3)nc12
- Ki [1]: 20 nM

- Ki [1]: 10 nM
- EC50 [2]: > 1000 nM
Compound: NC(=O)c1cccc2[nH]c(-c3ccc(-c4ccno4)cc3)nc12

- Ki [1]: 1 nM
- EC50 [2]: 3.7 nM
- clearance [3]: 55 mL/min/kg
- Vd [4]: 1.7 L/kg
- half-life [5]: 21.6 min
- AUC [6]: 3 µM·h
- Cmax [8]: 2700 nM
- AUC [9]: 4 µM·h
- bioavailability [7]: 41%
Compound: NC(=O)c1cccc2[nH]c(-c3ccc(-c4nnco4)cc3)nc12
- inhibition in vivo at 60 mg/kg (B16-F10 [10]): 67%
- inhibition in vivo at 60 mg/kg (B16-F10 [11]): 81%
- inhibition in vivo at 30 mg/kg (B16-F10 [12]): 59%
- inhibition in vivo at 30 mg/kg (B16-F10 [13]): 72%
- inhibition in vivo at 10 mg/kg (B16-F10 [14]): 57%
- inhibition in vivo at 10 mg/kg (B16-F10 [15]): 53%

- Ki [1]: 6.8 nM
- EC50 [2]: 20 nM
Compound: NC(=O)c1cccc2[nH]c(-c3ccc(-c4cn5ccc(C(F)(F)F)cc5n4)cc3)nc12

- Ki [1]: 3.8 nM
- EC50 [2]: 328 nM
Compound: NC(=O)c1cccc2[nH]c(-c3ccc(-c4nc(=S)o[nH]4)cc3)nc12

- clearance [3]: 147 mL/min/kg
- Vd [4]: 7.3 L/kg
- half-life [5]: 34.8 min
- AUC [6]: 1.1 µM·h
- Cmax [8]: 2200 nM
- AUC [9]: 2.7 µM·h
- bioavailability [7]: 73%
Compound: NC(=O)c1cccc2[nH]c(-c3ccc(-c4cccnc4)cc3)nc12

- Ki [1]: 2.2 nM
- EC50 [2]: 26 nM
Compound: NC(=O)c1cccc2[nH]c(-c3ccc(-c4csc(N)n4)cc3)nc12

Compound: NC(=O)c1cccc2[nH]c(-c3ccc(-c4cscn4)cc3)nc12
- Ki [1]: 1.7 nM
- EC50 [2]: 3.7 nM

Compound: NC(=O)c1cccc2[nH]c(-c3ccc(-c4cnc[nH]4)cc3)nc12
- Ki [1]: 1.2 nM
- EC50 [2]: 3.7 nM

- clearance [3]: 123 mL/min/kg
- Vd [4]: 6.6 L/kg
- half-life [5]: 37.2 min
- AUC [6]: 1.3 µM·h
- Cmax [8]: 1800 nM
- AUC [9]: 6.1 µM·h
- bioavailability [7]: 141%
Compound: NC(=O)c1cccc2[nH]c(-c3ccc(-c4ccccn4)cc3)nc12
- inhibition in vivo at 30 mg/kg (B16-F10 [13]): 70%
- inhibition in vivo at 10 mg/kg (B16-F10 [15]): 32%
- inhibition in vivo at 30 mg/kg (B16-F10 [16]): 72%
- inhibition in vivo at 10 mg/kg (B16-F10 [17]): 83%
- inhibition in vivo at 3 mg/kg (B16-F10 [18]): 66%
- inhibition in vivo at 3 mg/kg (B16-F10 [19]): 23%

Compound: NC(=O)c1cccc2[nH]c(-c3ccc(-c4n[nH]c(=O)o4)cc3)nc12
- Ki [1]: 1.6 nM
- EC50 [2]: 64 nM

- clearance [3]: 167 mL/min/kg
- Vd [4]: 5.9 L/kg
- half-life [5]: 24 min
- AUC [6]: 0.94 µM·h
- Cmax [8]: 760 nM
- AUC [9]: 1.4 µM·h
- bioavailability [7]: 44%
Compound: NC(=O)c1cccc2[nH]c(-c3ccc(-c4ccncc4)cc3)nc12

- Ki [1]: 2 nM
- EC50 [2]: 71 nM
Compound: NC(=O)c1cccc2[nH]c(-c3ccc(-c4ccccc4)cc3)nc12

Compound: NC(=O)c1cccc2[nH]c(-c3ccc(-c4cn5ccccc5n4)cc3)nc12
- Ki [1]: 2.9 nM
- EC50 [2]: 20 nM

Compound: NC(=O)c1cccc2[nH]c(-c3ccc(-c4nc(=O)o[nH]4)cc3)nc12
- Ki [1]: 16 nM

Compound: Cn1ccc(-c2ccc(-c3nc4c(C(N)=O)cccc4[nH]3)cc2)n1
- Ki [1]: 4.5 nM
- EC50 [2]: 20 nM

Compound: Cc1noc(-c2ccc(-c3nc4c(C(N)=O)cccc4[nH]3)cc2)n1
- Ki [1]: 4 nM
- EC50 [2]: 9.1 nM

Compound: NC(=O)c1cccc2[nH]c(-c3ccc(-c4nsc(=O)[nH]4)cc3)nc12
- Ki [1]: 5.2 nM
- EC50 [2]: 461 nM

Compound: Cc1nc(-c2ccc(-c3nc4c(C(N)=O)cccc4[nH]3)cc2)co1
- Ki [1]: 2.4 nM
- EC50 [2]: 18 nM

Compound: Cn1nnc2c(C(N)=O)ncn2c1=O [TEMOZOLOMIDE]
- inhibition in vivo at 50 mg/kg (B16-F10 [20]): 43%
- inhibition in vivo at 50 mg/kg (B16-F10 [21]): 56%
